# Active and inactive are the calls of the source. The calls are words filed in the database; no cut-off is given here.
# Assays:
# [1] = target: Neuronal acetylcholine receptor; alpha4/beta2 (Rattus norvegicus, UniProt P09483+P12390); experiment: Displacement of [3H]epibatidine from rat alpha4beta2 nAChR expressed in […] cells after 4 hrs by liquid scintillation counting; assay type: cell-based
# Outline: (§1)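 Competition binding against racemic [³H]epibatidine. Receptor source: membrane homogenates of HEK293 cells stably transfected with the rat nAChR subtype (α3β4, α4β2 or α7). Affinity reported as Ki.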
# [2] = target: Neuronal acetylcholine receptor; alpha3/beta4 (Rattus norvegicus, UniProt P04757+P12392); experiment: Displacement of [3H]epibatidine from rat alpha3beta4 nAChR expressed in […] cells after 4 hrs by liquid scintillation counting; assay type: cell-based; outline: as §1
# Neuronal acetylcholine receptor; alpha3/beta4, sequence (P04757 whole entry): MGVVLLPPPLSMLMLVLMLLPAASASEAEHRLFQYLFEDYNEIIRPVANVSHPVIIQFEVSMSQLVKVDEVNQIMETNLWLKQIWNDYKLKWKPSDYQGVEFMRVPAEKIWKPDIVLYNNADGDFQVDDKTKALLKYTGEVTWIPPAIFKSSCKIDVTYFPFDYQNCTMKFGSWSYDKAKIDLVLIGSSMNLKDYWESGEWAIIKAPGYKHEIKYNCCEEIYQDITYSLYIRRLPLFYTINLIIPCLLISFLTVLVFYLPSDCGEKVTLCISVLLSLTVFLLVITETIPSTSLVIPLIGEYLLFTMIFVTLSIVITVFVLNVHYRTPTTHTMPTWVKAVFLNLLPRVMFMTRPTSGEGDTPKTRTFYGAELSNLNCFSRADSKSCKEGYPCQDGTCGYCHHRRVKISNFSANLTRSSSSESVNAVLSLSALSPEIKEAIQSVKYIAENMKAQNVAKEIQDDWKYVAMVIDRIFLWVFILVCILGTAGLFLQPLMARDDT
# Neuronal acetylcholine receptor; alpha3/beta4, sequence (P12392 whole entry): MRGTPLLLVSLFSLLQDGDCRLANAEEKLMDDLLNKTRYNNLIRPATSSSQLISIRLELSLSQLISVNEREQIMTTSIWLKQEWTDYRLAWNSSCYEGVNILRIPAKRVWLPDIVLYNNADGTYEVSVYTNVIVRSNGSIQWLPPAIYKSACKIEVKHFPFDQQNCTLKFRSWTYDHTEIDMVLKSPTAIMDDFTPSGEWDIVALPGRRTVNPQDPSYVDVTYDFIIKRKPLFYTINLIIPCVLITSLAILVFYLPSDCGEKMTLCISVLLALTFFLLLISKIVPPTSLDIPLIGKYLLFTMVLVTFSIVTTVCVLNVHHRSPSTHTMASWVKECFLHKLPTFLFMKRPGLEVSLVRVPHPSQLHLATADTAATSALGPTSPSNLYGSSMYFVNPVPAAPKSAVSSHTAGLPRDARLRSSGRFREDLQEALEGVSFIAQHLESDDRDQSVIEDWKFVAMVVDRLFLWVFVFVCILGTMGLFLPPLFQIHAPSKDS
# [3] = target: T1, Neuronal acetylcholine receptor subunit alpha-7 (Rattus norvegicus, UniProt Q05941); experiment: Displacement of [3H]epibatidine from rat alpha7 nAChR expressed in […] cells after 4 hrs by liquid scintillation counting; assay type: cell-based; outline: as §1
# T1 sequence (Q05941 whole entry): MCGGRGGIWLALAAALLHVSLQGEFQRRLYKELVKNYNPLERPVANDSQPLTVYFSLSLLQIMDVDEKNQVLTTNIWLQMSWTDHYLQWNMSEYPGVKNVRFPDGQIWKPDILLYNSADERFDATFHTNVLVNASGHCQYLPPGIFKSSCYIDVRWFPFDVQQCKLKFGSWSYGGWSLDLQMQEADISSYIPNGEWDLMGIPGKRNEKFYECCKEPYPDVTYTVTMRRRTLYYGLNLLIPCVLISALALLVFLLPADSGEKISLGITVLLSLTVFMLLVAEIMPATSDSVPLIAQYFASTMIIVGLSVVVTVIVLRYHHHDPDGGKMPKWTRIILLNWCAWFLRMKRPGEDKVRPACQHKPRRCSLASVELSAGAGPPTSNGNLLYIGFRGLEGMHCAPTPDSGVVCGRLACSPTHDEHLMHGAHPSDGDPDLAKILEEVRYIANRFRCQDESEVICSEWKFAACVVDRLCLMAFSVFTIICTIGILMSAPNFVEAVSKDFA
# [4] = target: Neuronal acetylcholine receptor subunit alpha-7 (Rattus norvegicus) (UniProt Q05941); experiment: Agonist activity at wild type rat recombinant alpha7 nAChR expressed in Xenopus oocyte at 100 uM by voltage clamp electrophysiology assay; assay type: functional
# Neuronal acetylcholine receptor subunit alpha-7 (Rattus norvegicus), sequence (Q05941 whole entry): as above
# [5] = target: Neuronal acetylcholine receptor subunit alpha-7 (Rattus norvegicus) (UniProt Q05941); experiment: Antagonist activity at wild type rat recombinant alpha7 nAChR expressed in Xenopus oocyte assessed as inhibition of ACh-gated current at 100 uM by voltage clamp electrophysiology assay; assay type: functional
# [6] = target: Neuronal acetylcholine receptor subunit alpha-7 (Rattus norvegicus) (UniProt Q05941); experiment: Partial agonist activity at wild type rat alpha7 nAChR expressed in Xenopus oocyte by voltage clamp electrophysiology assay relative to acetylcholine; assay type: functional
# [7] = target: T1, Neuronal acetylcholine receptor subunit alpha-7; experiment: Partial agonist activity at wild type rat recombinant alpha7 nAChR expressed in Xenopus oocyte by voltage clamp electrophysiology assay; assay type: functional
# Neuronal acetylcholine receptor; alpha4/beta2, sequence (P09483 whole entry): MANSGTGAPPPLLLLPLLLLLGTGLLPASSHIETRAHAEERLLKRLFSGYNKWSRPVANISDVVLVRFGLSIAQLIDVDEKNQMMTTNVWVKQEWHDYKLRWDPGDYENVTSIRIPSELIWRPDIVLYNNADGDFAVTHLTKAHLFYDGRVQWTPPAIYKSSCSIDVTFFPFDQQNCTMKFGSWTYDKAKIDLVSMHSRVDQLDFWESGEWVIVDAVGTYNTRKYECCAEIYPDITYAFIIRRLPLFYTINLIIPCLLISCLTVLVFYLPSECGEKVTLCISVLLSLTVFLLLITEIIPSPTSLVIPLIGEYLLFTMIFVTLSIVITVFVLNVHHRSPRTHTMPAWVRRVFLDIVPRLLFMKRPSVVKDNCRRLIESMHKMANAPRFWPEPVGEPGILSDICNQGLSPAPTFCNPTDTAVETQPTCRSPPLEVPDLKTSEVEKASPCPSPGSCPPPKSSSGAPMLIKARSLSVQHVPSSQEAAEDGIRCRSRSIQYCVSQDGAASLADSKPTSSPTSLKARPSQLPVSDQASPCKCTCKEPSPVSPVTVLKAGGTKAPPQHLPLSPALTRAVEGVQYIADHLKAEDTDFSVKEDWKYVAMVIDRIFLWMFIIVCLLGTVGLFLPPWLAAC
# Neuronal acetylcholine receptor; alpha4/beta2, sequence (P12390 whole entry): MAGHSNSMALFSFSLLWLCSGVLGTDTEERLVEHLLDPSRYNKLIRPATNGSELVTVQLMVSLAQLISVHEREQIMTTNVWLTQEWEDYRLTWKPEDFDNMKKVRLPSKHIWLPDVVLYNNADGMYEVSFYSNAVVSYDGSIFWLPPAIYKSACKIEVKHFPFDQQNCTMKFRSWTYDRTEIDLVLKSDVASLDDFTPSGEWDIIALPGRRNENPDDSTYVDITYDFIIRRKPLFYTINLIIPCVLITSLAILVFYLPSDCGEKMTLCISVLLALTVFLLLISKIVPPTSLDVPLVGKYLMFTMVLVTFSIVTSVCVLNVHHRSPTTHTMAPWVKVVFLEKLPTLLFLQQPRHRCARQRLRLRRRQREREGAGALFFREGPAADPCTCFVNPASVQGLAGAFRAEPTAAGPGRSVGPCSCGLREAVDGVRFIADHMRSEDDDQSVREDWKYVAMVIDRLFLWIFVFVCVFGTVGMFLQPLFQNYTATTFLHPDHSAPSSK
SMILES,Ki [1],Ki [2],Ki [3],Activity [6],EC50 [7],Activity [4],inhibition [5]
O=C(CCCCCN1CCOCC1)Nc1ccc(-c2cccnc2)cc1,> 10 µM,> 10 µM,> 10 µM,–,–,inactive,inactive
O=C(CCCN1CCOCC1)Nc1ccc(-c2cccnc2)cc1,> 10 µM,> 10 µM,> 10 µM,–,–,inactive,inactive

# Second part, led by results:
Ki [1],Ki [2],Ki [3],Activity [6],EC50 [7],SMILES,Activity [4],inhibition [5]
> 10 µM,> 10 µM,3.9 µM,–,–,O=C(CN1CCOCC1)Nc1ccc(-c2cccnc2)cc1,inactive,inactive
> 10 µM,> 10 µM,> 10 µM,–,–,O=C(CCN1CCOCC1)Nc1ccc(-c2cccnc2)cc1,inactive,inactive
> 10 µM,> 10 µM,0.5 µM,11%,9.5 µM,O=C(CCCCN1CCOCC1)Nc1ccc(-c2cccnc2)cc1,–,–
